The data set is classed as physicochemical. The following applies: 0.5 M pH 4.0 acetate buffer, 1 mg/mL, 100 °C, analytical HPLC, LC-MS. The method, boiled down:
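Each peptide (about 0.1 mL) was heated in a sealed plastic tube, cooled, and then analysed by reversed-phase C18 analytical HPLC with UV detection. The HPLC ran at 1 mL/min: 5% acetonitrile/0.1% TFA in water/0.1% TFA for 5 min, then rising by 2%/min to 65%. Samples showing decomposition were run on a separate LC-MS. Samples with little or none were heated 30 min more and re-analysed.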

The values below come from paper PMC4224566 (Molecular Pharmaceutics, 2014).

Consider Ph-NCS-E[c(RGDfK)]2 [compound 10], for which the “release of monomer after 10 min heating” value was “obvious release of c(RGDfK)”.
